Laboratory results from ChEMBL document CHEMBL1145927 (J Med Chem, 2003).

Tests used:
[1] = target: T1, Prostaglandin G/H synthase 2 (Homo sapiens) (UniProt P35354); details: at 1 µM
T1 sequence (whole entry): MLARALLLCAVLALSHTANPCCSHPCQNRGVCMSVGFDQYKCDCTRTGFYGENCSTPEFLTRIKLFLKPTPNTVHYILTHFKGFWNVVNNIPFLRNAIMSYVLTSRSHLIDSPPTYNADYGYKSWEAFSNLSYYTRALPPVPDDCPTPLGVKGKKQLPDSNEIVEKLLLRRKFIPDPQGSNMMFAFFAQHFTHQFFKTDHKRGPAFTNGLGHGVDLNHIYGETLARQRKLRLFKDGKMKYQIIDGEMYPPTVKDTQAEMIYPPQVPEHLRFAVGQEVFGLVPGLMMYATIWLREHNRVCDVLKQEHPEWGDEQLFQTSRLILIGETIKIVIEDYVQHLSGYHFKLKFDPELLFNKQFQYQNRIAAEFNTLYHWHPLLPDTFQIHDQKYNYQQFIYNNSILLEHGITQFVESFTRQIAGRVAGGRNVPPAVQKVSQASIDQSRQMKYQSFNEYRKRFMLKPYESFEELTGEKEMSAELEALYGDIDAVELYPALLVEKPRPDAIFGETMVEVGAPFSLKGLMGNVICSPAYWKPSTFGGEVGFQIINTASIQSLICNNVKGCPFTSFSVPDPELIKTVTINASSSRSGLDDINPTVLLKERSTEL

[2] = target: T2, Prostaglandin G/H synthase 1 (Homo sapiens, UniProt P23219); test: In vitro average percent inhibition of human prostaglandin G/H synthase 1 (COX-1) at a concentration of 100 uM
Summary of the method: (§1)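 Supplied recombinant human COX-1 (5 units) preincubated 2 min at 25 °C in 0.1 M Tris-HCl pH 8.0 with 5 mM EDTA, 2 mM phenol and heme; compound or DMSO added, 20 min at 25 °C; started with 10 mM arachidonic acid stock, 2 min at 37 °C; stopped with HCl, SnCl2 reduction; prostaglandins by EIA; percent inhibition versus solvent control.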

[3] = target: T1, Prostaglandin G/H synthase 2 (Homo sapiens); details: at 10 µM
[4] = target: T3, Prostaglandin G/H synthase 1 (Ovis aries) (UniProt P05979); test: Compound was tested for in vitro inhibition of recombinant ovine Prostaglandin G/H synthase 1 (COX-1) at a concentration of 100 uM
T3 sequence (whole entry): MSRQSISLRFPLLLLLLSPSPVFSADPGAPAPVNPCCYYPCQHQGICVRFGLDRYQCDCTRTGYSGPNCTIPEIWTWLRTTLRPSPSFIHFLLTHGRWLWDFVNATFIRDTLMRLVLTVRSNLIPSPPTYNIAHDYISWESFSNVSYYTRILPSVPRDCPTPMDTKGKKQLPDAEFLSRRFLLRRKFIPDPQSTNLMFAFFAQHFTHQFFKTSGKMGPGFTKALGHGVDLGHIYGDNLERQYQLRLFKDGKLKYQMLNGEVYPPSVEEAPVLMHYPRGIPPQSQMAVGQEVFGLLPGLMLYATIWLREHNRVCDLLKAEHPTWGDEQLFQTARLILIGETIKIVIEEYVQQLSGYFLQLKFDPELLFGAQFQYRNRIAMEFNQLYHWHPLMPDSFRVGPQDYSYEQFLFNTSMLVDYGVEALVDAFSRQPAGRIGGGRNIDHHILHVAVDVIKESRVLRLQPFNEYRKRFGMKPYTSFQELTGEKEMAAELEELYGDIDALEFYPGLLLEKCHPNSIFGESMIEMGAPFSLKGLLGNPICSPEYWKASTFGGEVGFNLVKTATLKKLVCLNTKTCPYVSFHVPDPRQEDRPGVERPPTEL
Summary of the method: as §1, with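 “ovine” for “human”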

[5] = target: T2, Prostaglandin G/H synthase 1; details: at 100 µM
[6] = target: T4, Prostaglandin G/H synthase 2 (Homo sapiens, UniProt P35354); test: Compound was tested for the inhibition of recombinant human Prostaglandin G/H synthase 2 (COX-2)
T4 sequence (P35354 whole entry): T1 sequence (whole entry)

[7] = target: T2, Prostaglandin G/H synthase 1; test: Compound was tested for the inhibition of recombinant human Prostaglandin G/H synthase 1 (COX-1)
[8] = target: T1, Prostaglandin G/H synthase 2 (Homo sapiens); details: Blood; at 1 µM
[9] = target: T2, Prostaglandin G/H synthase 1; test: In vitro average percent Inhibition of Prostaglandin G/H synthase 1 (COX-1) at a concentration of 100 uM in human whole blood by human whole blood assay; format: tissue-based
[10] = target: T1, Prostaglandin G/H synthase 2 (Homo sapiens); details: Blood; at 10 µM
[11] = target: T2, Prostaglandin G/H synthase 1; test: In vitro average percent Inhibition of Prostaglandin G/H synthase 1 (COX-1) at a concentration of 100 uM determined in human whole blood by human whole blood (HWB) assay; format: tissue-based
[12] = target: T1, Prostaglandin G/H synthase 2 (Homo sapiens); test: In vitro average percent Inhibition of Prostaglandin G/H synthase 2 (COX-2) at a concentration of 10 uM determined by human whole blood (HWB) assay
Summary of the method: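 Heparinized whole blood from male or female donors free of aspirin/NSAIDs for 14 days, 1 mL aliquots pre-warmed 15 min at 37 °C, 5% CO2; compound in DMSO, duplicate wells; COX-2 induced by E. coli LPS added 4.5 h later, incubated 5 h; stopped on ice with 2 mM EGTA; plasma methanol-extracted, TXB2 by EIA; average of two donors.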

[13] = target: T2, Prostaglandin G/H synthase 1; test: Compound was tested for the inhibition of human Prostaglandin G/H synthase 1 (COX-1) in human whole blood; format: tissue-based
[14] = target: T4, Prostaglandin G/H synthase 2; test: Compound was tested for the inhibition of human Prostaglandin G/H synthase 2 (COX-2) in human whole blood; format: tissue-based

T2 sequence (P23219 whole entry): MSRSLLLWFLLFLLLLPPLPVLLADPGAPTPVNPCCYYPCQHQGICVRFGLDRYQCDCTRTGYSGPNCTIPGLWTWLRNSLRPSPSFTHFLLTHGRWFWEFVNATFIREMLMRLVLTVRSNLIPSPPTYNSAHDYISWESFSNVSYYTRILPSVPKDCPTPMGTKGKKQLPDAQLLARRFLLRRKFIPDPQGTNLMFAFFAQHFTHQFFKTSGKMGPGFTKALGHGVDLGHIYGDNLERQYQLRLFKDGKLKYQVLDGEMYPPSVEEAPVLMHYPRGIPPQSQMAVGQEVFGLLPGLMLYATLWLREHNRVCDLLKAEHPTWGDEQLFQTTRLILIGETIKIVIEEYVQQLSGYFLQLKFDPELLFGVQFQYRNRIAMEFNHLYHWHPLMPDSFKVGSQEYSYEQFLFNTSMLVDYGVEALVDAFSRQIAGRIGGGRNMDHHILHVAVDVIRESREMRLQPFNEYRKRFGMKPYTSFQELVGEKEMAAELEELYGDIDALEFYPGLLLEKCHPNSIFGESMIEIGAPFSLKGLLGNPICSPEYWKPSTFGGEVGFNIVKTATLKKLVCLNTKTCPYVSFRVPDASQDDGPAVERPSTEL

SMILES | inhibition [1] [%] | inhibition [2] [%] | inhibition [3] [%] | inhibition [5] [%] | other results
CS(=O)(=O)c1ccc(-c2cc3c(cc2CC2CCCCCC2)OCO3)cc1 | 90 | 40 | 100 | – | inhibition [4]: 10%
CS(=O)(=O)c1ccc(-c2cc3c(cc2C(=O)c2cccnc2)OCO3)cc1 | 0 | – | 20 | 20 | –
CS(=O)(=O)c1ccc(-c2cc3c(cc2C(=O)C2CCCCC2)OCO3)cc1 | – | 55 | – | – | –
CS(=O)(=O)c1ccc(-c2cc3c(cc2C=C2CCCCCC2)OCO3)cc1 | 100 | 35 | 100 | – | IC50 [6]: 200 nM; IC50 [7]: > 100000 nM; inhibition [4]: 0%
CCOC(=O)C1CCN(Cc2cc3c(cc2-c2ccc(S(C)(=O)=O)cc2)OCO3)CC1 | 20 | – | 20 | 0 | –
CS(=O)(=O)c1ccc(-c2cc3c(cc2C(=O)c2ccc(F)cc2)OCO3)cc1 | – | 95 | – | – | –
CS(=O)(=O)c1ccc(C2=C(c3ccccc3)C(=O)OC2)cc1 | 40 | – | – | 0 | inhibition [8]: 75%; inhibition [9]: 75%
COc1cccc(C(=O)c2cc3c(cc2-c2ccc(S(C)(=O)=O)cc2)OCO3)c1 | – | 95 | – | – | –
O=S(=O)(CF)c1ccc(-c2cc3c(cc2Cc2ccccc2)OCO3)cc1 | 25 | – | 50 | 50 | –
CCOC(=O)C1CCCN(Cc2cc3c(cc2-c2ccc(S(C)(=O)=O)cc2)OCO3)C1 (configuration not stated) | 40 | – | 40 | 10 | –
CS(=O)(=O)c1ccc(-c2cc3c(cc2C(=O)c2cnccc2Br)OCO3)cc1 | 10 | – | 0 | – | inhibition [4]: 40%
CS(=O)(=O)c1ccc(-c2cc3c(cc2Cc2cccc(F)c2)OCO3)cc1 | – | 25 | – | – | –
CS(=O)(=O)c1ccc(-c2cc3c(cc2CN2CCC(O)CC2)OCO3)cc1 | 10 | – | 25 | 0 | –
Cc1cccc(Cc2cc3c(cc2-c2ccc(S(C)(=O)=O)cc2)OCO3)c1 | – | 10 | – | – | –
CS(=O)(=O)c1ccc(-c2cc3c(cc2Cc2cccc(Cl)c2)OCO3)cc1 | – | 65 | – | – | –
Cc1ccc(Cc2cc3c(cc2-c2ccc(S(C)(=O)=O)cc2)OCO3)cc1 | 50 | – | 80 | – | inhibition [8]: 0%; inhibition [9]: 45%; inhibition [10]: 10%; inhibition [4]: 25%
CN1CCN(C(=O)c2cc3c(cc2-c2ccc(S(C)(=O)=O)cc2)OCO3)CC1 | 20 | – | 15 | 15 | –
CS(=O)(=O)c1ccc(-c2cc3c(cc2Cc2ccccc2F)OCO3)cc1 | – | 75 | – | – | –
CS(=O)(=O)c1ccc(-c2cc3c(cc2CC2CCCCC2)OCO3)cc1 | 100 | 50 | 100 | 0 | –
COc1cc(Cc2cc(F)cc(F)c2)c(-c2ccc(S(C)(=O)=O)cc2)cc1OC | – | – | – | – | inhibition [11]: 0%; inhibition [12]: 15%
Cc1ccc(C(=O)c2cc3c(cc2-c2ccc(S(C)(=O)=O)cc2)OCO3)cc1 | – | 60 | – | – | –
CS(=O)(=O)c1ccc(-c2cc3c(cc2C(=O)c2ccccc2)OCO3)cc1 | 10 | – | 90 | 0 | inhibition [8]: 25%; inhibition [9]: 75%; inhibition [10]: 65%

SMILES | inhibition [1] [%] | inhibition [2] [%] | inhibition [3] [%] | inhibition [5] [%] | other results
COc1cccc(Cc2cc3c(cc2-c2ccc(S(C)(=O)=O)cc2)OCO3)c1 | – | 35 | – | – | –
Cc1ccc(F)c(Cc2cc3c(cc2-c2ccc(S(C)(=O)=O)cc2)OCO3)c1 | – | 40 | – | – | –
CS(=O)(=O)c1ccc(-c2cc3c(cc2CN2CCCC(CO)C2)OCO3)cc1 (configuration not stated) | 20 | – | 30 | 0 | –
CS(=O)(=O)c1ccc(-c2ccccc2Cc2cccc(F)c2)cc1 | – | – | – | – | inhibition [11]: 35%
CS(=O)(=O)c1ccc(-c2cc3c(cc2CC2CCCC2)OCO3)cc1 | 40 | – | 70 | – | inhibition [4]: 20%
CS(=O)(=O)c1ccc(-c2cc3c(cc2C(=O)N2CCCC2)OCO3)cc1 | 0 | – | 20 | 0 | –
Cc1ccc(F)c(C(=O)c2cc3c(cc2-c2ccc(S(C)(=O)=O)cc2)OCO3)c1 | – | 90 | – | – | –
CS(=O)(=O)c1ccc(-c2cc3c(cc2C=C2CCCC2)OCO3)cc1 | 65 | 70 | 90 | – | inhibition [4]: 80%
CS(=O)(=O)c1ccc(-c2cc3c(cc2C(=O)N2CCOCC2)OCO3)cc1 | 35 | – | 10 | 10 | –
CS(=O)(=O)c1ccc(-c2cc3c(cc2C(=O)c2ccccc2F)OCO3)cc1 | – | 70 | – | – | –
CS(=O)(=O)c1ccc(-c2cc3c(cc2C(=O)c2cccc(F)c2)OCO3)cc1 | – | 50 | – | – | IC50 [13]: 20000 nM; IC50 [14]: 1000 nM
CS(=O)(=O)c1ccc(-c2cc3c(cc2CN2CCCCC2)OCO3)cc1 | 0 | – | 30 | 0 | –
CS(=O)(=O)c1ccc(-c2cc3c(cc2C(O)c2ccccc2)OCO3)cc1 (configuration not stated) | 0 | – | 0 | 0 | –
CS(=O)(=O)c1ccc(-c2cc3c(cc2Cc2cc(F)cc(F)c2)OCCO3)cc1 | – | – | – | – | inhibition [11]: 70%; inhibition [12]: 40%
CS(=O)(=O)c1ccc(-c2cc3c(cc2Cc2cccnc2)OCO3)cc1 | 0 | – | 65 | 30 | inhibition [8]: 15%; inhibition [9]: 35%; inhibition [10]: 15%
CS(=O)(=O)c1ccc(-c2cc3c(cc2C(=O)c2cc(F)cc(F)c2)OCO3)cc1 | – | 50 | – | – | –
Cc1cccnc1C(=O)c1cc2c(cc1-c1ccc(S(C)(=O)=O)cc1)OCO2 | 0 | – | 10 | 0 | –
CS(=O)(=O)c1ccc(-c2cc3c(cc2Cc2ccc(F)cc2)OCO3)cc1 | 10 | – | 0 | – | inhibition [4]: 10%
CS(=O)(=O)c1ccc(-c2cc3c(cc2CN2CCCCC2CO)OCO3)cc1 (configuration not stated) | 25 | – | 30 | 0 | –
CS(=O)(=O)c1ccc(-c2cc3c(cc2C(=O)N2CCCCC2)OCO3)cc1 | 20 | – | 40 | 15 | –
CS(=O)(=O)c1ccc(-c2cc3c(cc2C(=O)c2cccc(Cl)c2)OCO3)cc1 | – | 90 | – | – | –
CS(=O)(=O)c1ccc(-c2cc3c(cc2CN2CCCCC2=O)OCO3)cc1 | 20 | 50 | 90 | 70 | –
